In ChEMBL document CHEMBL1132451, “Evaluation and biological properties of reactive ligands for the mapping of the glycine site on the N-methyl-D-aspartate (NMDA) receptor” (J Med Chem, 1999):

What was measured:
[1] = biological target: Glutamate receptor ionotropic, NMDA 1 (Rattus norvegicus, UniProt P35439); assay: Displacement of [3H]-5-7 dichlorokynurenic acid ([3H]- DCKA) from N-methyl-D-aspartate glutamate receptor glycine site of rat brain membrane homogenate; type: tissue-based
In short: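 Rat brain membranes kept at -80 °C, thawed, washed in HEPES-KOH 50 mM pH 7.5. About 0.1 mg protein incubated 30 min at 4 °C with 20 nM [3H]-DCKA and increasing probe; nonspecific binding with 1 mM glycine. Filtration, then scintillation counting. Logistic fit; Ki by Cheng-Prusoff (KD 35 nM). Mean (SE) of ≥3 experiments.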

[2] = biological target: Glutamate NMDA receptor; Grin1/Grin2b (Rattus norvegicus, UniProt P35439+Q00960); assay: Antagonistic activity for suppression of membrane current response elicited by fixed concentration of glycine and glutamate in Xenopus oocyte expressing N-methyl-D-aspartate glutamate receptor 1/2B; type: functional
In short: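 Xenopus oocytes expressing cloned NR1A/NR2B, superfused with frog's Ringer (10 mM HEPES, 115 mM NaCl, 0.9 mM CaCl2, 1 mM KCl, pH 7.2) containing 1 μM glycine plus 100 μM glutamate, with increasing antagonist. Washes of 4–6 min between stimulations. IC50 from five-point concentration-inhibition curves, sigmoidal fit, assuming competitive inhibition. Mean (SE) of ≥3 experiments.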

Sequence of Glutamate NMDA receptor; Grin1/Grin2b (Q00960 whole entry, other chains not shown, the tested form may be a part): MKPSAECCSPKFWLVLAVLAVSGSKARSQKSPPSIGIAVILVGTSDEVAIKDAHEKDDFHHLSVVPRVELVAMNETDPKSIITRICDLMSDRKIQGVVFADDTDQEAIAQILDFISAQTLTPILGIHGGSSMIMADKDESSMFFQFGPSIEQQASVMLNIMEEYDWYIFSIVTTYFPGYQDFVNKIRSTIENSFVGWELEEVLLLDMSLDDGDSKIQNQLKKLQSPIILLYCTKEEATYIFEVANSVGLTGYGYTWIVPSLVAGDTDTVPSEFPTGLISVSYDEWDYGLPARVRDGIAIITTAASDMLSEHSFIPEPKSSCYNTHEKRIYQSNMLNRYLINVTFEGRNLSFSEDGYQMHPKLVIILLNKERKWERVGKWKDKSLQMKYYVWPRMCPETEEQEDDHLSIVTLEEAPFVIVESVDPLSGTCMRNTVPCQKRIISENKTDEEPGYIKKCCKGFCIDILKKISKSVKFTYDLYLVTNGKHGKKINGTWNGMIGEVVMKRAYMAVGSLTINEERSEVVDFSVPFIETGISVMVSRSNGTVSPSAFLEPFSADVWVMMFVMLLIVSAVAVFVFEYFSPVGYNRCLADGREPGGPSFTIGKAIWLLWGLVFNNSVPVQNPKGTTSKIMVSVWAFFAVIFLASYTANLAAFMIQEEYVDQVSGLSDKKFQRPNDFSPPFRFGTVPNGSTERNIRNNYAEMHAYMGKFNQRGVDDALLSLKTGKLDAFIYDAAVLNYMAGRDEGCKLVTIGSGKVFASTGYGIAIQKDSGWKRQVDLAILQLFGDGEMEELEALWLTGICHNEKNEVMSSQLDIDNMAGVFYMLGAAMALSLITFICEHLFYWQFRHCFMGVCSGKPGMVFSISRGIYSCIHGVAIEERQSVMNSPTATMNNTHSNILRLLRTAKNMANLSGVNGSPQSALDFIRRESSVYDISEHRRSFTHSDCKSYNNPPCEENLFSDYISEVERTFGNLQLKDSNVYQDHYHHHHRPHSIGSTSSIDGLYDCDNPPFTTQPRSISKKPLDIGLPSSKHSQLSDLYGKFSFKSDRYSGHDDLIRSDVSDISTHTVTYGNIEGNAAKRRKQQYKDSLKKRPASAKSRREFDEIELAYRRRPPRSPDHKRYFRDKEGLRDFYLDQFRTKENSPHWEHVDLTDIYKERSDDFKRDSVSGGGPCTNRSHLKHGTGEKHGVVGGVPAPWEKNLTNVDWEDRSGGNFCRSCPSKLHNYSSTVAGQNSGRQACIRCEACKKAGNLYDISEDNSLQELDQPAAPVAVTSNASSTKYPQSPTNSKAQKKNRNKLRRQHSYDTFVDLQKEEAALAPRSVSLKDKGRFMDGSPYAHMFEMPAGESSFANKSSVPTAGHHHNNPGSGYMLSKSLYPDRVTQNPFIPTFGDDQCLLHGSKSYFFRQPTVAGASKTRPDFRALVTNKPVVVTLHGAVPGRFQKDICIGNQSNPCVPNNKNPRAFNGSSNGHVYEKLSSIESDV

Row | SMILES | Ki [1] [nM] | IC50 [2] [nM]
1 | O=C(CCl)Nc1c(-c2cccc(Oc3ccccc3)c2)c(=O)[nH]c2cc(Cl)ccc12 | 216 | > 100000
2 | O=C(Oc1c(-c2cccc(Oc3ccccc3)c2)c(=O)[nH]c2cc(Cl)ccc12)c1ccc(S(=O)(=O)F)cc1 | 24.2 | 2410
3 | O=C(CCl)Nc1ccc2c(O)c(-c3cccc(Oc4ccccc4)c3)c(=O)[nH]c2c1 | 278 | 38000
4 | O=C(CCl)Nc1cccc(-c2c(O)c3ccc(Cl)cc3[nH]c2=O)c1 | 42 | 155
5 | O=C(CCl)Nc1cccc(Oc2cccc(-c3c(O)nc4cc(Cl)ccc4c3O)c2)c1 | 13.8 | 39
6 | N#[N+]c1ccc2c(O)c(-c3cccc(Oc4ccccc4)c3)c(O)nc2c1 | > 1000 | 
7 | O=c1[nH]c2cc(Cl)ccc2c(O)c1-c1cccc(N=C=S)c1 | 47.6 | 200
8 | O=C(CCl)Nc1ccccc1Oc1cccc(-c2c(O)nc3cc(Cl)ccc3c2O)c1 | 7.1 | 24
9 | O=C(CCl)Nc1ccc2c(OC(=O)CCl)c(-c3cccc(Oc4ccccc4)c3)c(=O)[nH]c2c1 | 427 | 63000
10 | O=c1[nH]c2cc(Cl)ccc2c(O)c1-c1cccc(Oc2ccccc2)c1 | 14 | 18
11 | O=c1[nH]c2cc(Cl)ccc2c(O)c1-c1cccc(NCCS(=O)(=O)F)c1 | 24 | 335
12 | O=c1[nH]c2cc(Cl)ccc2c(O)c1-c1cccc(Oc2ccccc2NCCS(=O)(=O)F)c1 | 26.8 | 32
13 | O=c1[nH]c2cc(N=C=S)ccc2c(O)c1-c1cccc(Oc2ccccc2)c1 | 64.3 | 24000
